# Results as given in ChEMBL document CHEMBL1122007, “A comparison of the inhibition of growth of methotrexate-resistant and -sensitive leukemia cells in culture by triazines. Evidence for a new mechanism of cell resistance to methotrexate” (1982).
# Tested on: L5178Y
# Assay: Compound was tested in vitro for concentration required to decrease 50% growth rate of murine leukemia L5178Y/R cell culture
# Type: functional, Mus musculus
# Method in brief: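 Seeded at 4.0-6.0 × 10^4 cells/mL in duplicate. Drug added 1:10, at least eight concentrations, for 48 h of continuous exposure under 5% CO2. Cells counted by Coulter counter. ID50 is the concentration that halves the growth rate (doubles the generation time), read from the dose-response curve.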
row,Structure (SMILES),Log 1/C
1,CCCCCCCCCOc1cccc(N2C(N)=NC(N)=NC2(C)C)c1,6.57
2,CC(C)c1cccc(OCc2cccc(N3C(N)=NC(N)=NC3(C)C)c2)c1,5.87
3,CC1(C)N=C(N)N=C(N)N1c1cccc(CNc2cc(C(N)=O)cc(C(N)=O)c2)c1,3.79
4,Cc1cccc(OCc2cccc(N3C(N)=NC(N)=NC3(C)C)c2)c1,5.59
5,CC1(C)N=C(N)N=C(N)N1c1cccc(COc2cccc(NC(N)=O)c2)c1,4.74
6,CC1(C)N=C(N)N=C(N)N1c1cccc(OCCOc2cccc(C(F)(F)F)c2)c1,5.85
7,CC(=O)Nc1cccc(OCc2cccc(N3C(N)=NC(N)=NC3(C)C)c2)c1,4.95
8,CC1(C)N=C(N)N=C(N)N1c1cccc([N+](=O)[O-])c1,5.03
9,CC1(C)N=C(N)N=C(N)N1c1cccc(CSc2ccccc2)c1,6.2
10,CC1(C)N=C(N)N=C(N)N1c1cccc(C(O)c2ccccc2)c1 (configuration not stated),4.17
11,CC1(C)N=C(N)N=C(N)N1c1cccc(OCCOc2ccccc2)c1,5.02
12,CC1(C)N=C(N)N=C(N)N1c1cccc(F)c1,5.24
13,CC(C)(C)c1cccc(N2C(N)=NC(N)=NC2(C)C)c1,6.03
14,CC1(C)N=C(N)N=C(N)N1c1cccc(Br)c1,5.9
15,CC1(C)N=C(N)N=C(N)N1c1cccc(I)c1,5.91
16,CC1(C)N=C(N)N=C(N)N1c1cccc(OCc2ccc(Cl)c(Cl)c2)c1,5.8
17,CCCCCCCCCCCOc1cccc(N2C(N)=NC(N)=NC2(C)C)c1,6.38
18,CC1(C)N=C(N)N=C(N)N1c1cccc(COc2ccccc2)c1,5.67
19,CCc1cccc(OCc2cccc(N3C(N)=NC(N)=NC3(C)C)c2)c1,5.74

row,Structure (SMILES),Log 1/C
1,CC1(C)N=C(N)N=C(N)N1c1cccc(COc2cccc(C#N)c2)c1,5.25
2,CCCCCCCCCCCCOc1cccc(N2C(N)=NC(N)=NC2(C)C)c1,6.24
3,CCCCCCCCCCCCCOc1cccc(N2C(N)=NC(N)=NC2(C)C)c1,6.52
4,CCCCCCc1cccc(N2C(N)=NC(N)=NC2(C)C)c1,6.39
5,CC(C)(C)c1cccc(OCc2cccc(N3C(N)=NC(N)=NC3(C)C)c2)c1,6.08
6,CC1(C)N=C(N)N=C(N)N1c1cccc(COc2cccc(NC(=N)S)c2)c1,4.01
7,CCCCCCCCCCCCCCOc1cccc(N2C(N)=NC(N)=NC2(C)C)c1,6.49
8,CC1(C)N=C(N)N=C(N)N1c1cccc(COc2cccc(Cl)c2)c1,5.93
9,COc1cccc(OCc2cccc(N3C(N)=NC(N)=NC3(C)C)c2)c1,5.36
10,CC1(C)N=C(N)N=C(N)N1c1cccc(COc2cccc(CO)c2)c1,4.77
11,CN(C)C(=O)c1cccc(COc2ccc(N3C(N)=NC(N)=NC3(C)C)cc2Cl)c1,5.4
12,CC1(C)N=C(N)N=C(N)N1c1cccc(OCCCCOc2cccc(C(F)(F)F)c2)c1,6.28
13,CC(=O)c1cccc(N2C(N)=NC(N)=NC2(C)C)c1,4.56
14,CC1(C)N=C(N)N=C(N)N1c1cccc(OCCCCOc2ccccc2)c1,5.3
15,Cc1cccc(N2C(N)=NC(N)=NC2(C)C)c1,4.97
16,CC1(C)N=C(N)N=C(N)N1c1cccc(OCc2ccccc2)c1,5.19
17,CCCCOc1cccc(N2C(N)=NC(N)=NC2(C)C)c1,5.95
18,CN(Cc1cnc2nc(N)nc(N)c2n1)c1ccc(C(=O)N[C@@H](CCC(=O)O)C(=O)O)cc1 [METHOTREXATE],2.9
